In the library only some 2% were active in any assay of this set; here they are far more common.
FXN GAA850 act: activators of GAA850 frataxin (FXN) promoter; HEK293 lucGAA850 FXN promoter luciferase reporter, 24 h; percent of 10 µM SAHA response; activation, % at 6 µM; 360,000 compounds, 0.56% hits;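 active means activation above the average of all compounds screened plus 3 SD, cutoff fixed separately per campaign, cut at about 7.5% in these data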;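 further: 0% = DMSO wells and 100% = 10 µM SAHA wells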
NR2E3 ag-1: agonists of human nuclear receptor NR2E3; Q9Y5X4; GST-NR2E3/biotin-RetCOR TR-FRET, 1536-well; inhibition of corepressor binding, % at 4.78 µM; 320,000 compounds, 0.12% hits;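 active means percent inhibition above the cutoff of mean plus 3 SD of all tested compounds, set per screening campaign, cut at about 20% in these data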;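 further: 0% = DMSO wells and 100% = biotin wells as full block of FRET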
Target sequence (Q9Y5X4 whole entry, looked up): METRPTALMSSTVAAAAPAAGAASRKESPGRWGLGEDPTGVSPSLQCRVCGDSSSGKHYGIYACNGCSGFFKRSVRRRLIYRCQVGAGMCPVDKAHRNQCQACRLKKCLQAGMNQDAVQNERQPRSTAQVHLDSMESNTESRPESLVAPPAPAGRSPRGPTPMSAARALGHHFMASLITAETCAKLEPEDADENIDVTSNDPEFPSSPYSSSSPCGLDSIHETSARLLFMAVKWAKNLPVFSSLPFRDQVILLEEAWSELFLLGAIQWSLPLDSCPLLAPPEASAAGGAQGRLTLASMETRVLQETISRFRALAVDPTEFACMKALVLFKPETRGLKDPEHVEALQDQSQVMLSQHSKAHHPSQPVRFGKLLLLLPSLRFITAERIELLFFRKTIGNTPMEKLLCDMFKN
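Format: 1536-well format; test system: GST-NR2E3 and biotin-RetCOR proteins; read-out basis: percent inhibition of TR-FRET ratio; timing: 5 h incubation at 4 °C; detection: time-resolved FRET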
NR2E3 ag-2: agonists of human NR2E3 nuclear receptor; Q9Y5X4; CHO-S Gal4-NCOR/VP16-NR2E3 two-hybrid, luciferase; inhibition of corepressor binding, % at 3.98 µM; 360,000 compounds, 0.35% hits;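 active means inhibition above the mean of all tested compounds plus 3 SD, cut at about 70% in these data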;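 further: 0% = DMSO with NR2E3 transfected cells and 100% = cells lacking NR2E3 construct; higher means lower luciferase signal from less NR2E3 corepressor binding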
T cell HTS: T cell immune modulation candidate. 2C CD8+ T cell-vesicle binding, flow cytometry; hits give low values. response (vesicle binding), % at 7 µM. 330,000 compounds, 0.068% hits. AID 2052;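 active means response, share of CD8 T cells binding vesicles, and their 90th percentile fluorescence all below set limits, cut at about 80% in these data, passing the limit was not always enough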;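 further: values below 100% mean blocked vesicle binding to the CD8+ T cells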
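Assay system – 2C mouse CD8+ T cells · Also added – QL9-loaded Drosophila micro-vesicles · Timing – Cell–vesicle co-incubation 1.5 h at 37 °C, staining 20 min on ice · Signal – flow cytometry of vesicle-bound cells · Measure – percent CD8+ FL2 mean versus row control · Controls – Peptide-free naked vesicles (low) and QL9 vesicles with 0.7% DMSO vehicle (high)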
Myeloid diff 2: promotes myeloid progenitor differentiation | ER-HoxA9 myeloid progenitors, lysozyme-GFP differentiation, flow cytometry | calls only at 10 µM | 360,000 compounds, 1% hits;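 active means normalized GFP-positive differentiation at or above the plate's own cutoff, the solvent-only control mean plus 3 SD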;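 further: cells exposed to compound for four days before flow analysis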
Myeloid diff CP1: myeloid differentiation induction. AID 651706. shares compounds with Myeloid diff 2. calls only. ER-HoxA9 myeloid progenitors, GFP/Mac1 double-positive flow. 2,300 compounds, 2% hits;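 active means share of green or green-and-red cells above 9 and 9% in run 1 or 4 and 3% in run 2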
GFP autofluor: compound fluorescence in myeloid differentiation counter-screen; shares compounds with Myeloid diff 2; fluorescence response, % (test concentration not listed); ER-HoxA9 myeloid progenitors, no estrogen, GFP autofluorescence flow cytometry; vehicle wells 0%, positive control 100%; 2,300 compounds, 7.4% hits; AID 651707;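 active means over 5% cells positive for green fluorescent reporter, or over 2% positive for both it and APC stain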;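 further: range taken on the double positive population between DMSO and positive control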
* = called active by the depositor; i = inactive; ? = inconclusive; / = not tested or not shown; + = active, no number.

SMILES	FXN GAA850 act	NR2E3 ag-1	NR2E3 ag-2	T cell HTS	Myeloid diff 2	Myeloid diff CP1	GFP autofluor
CN1CCN(S(=O)(=O)c2ccc(NC(=S)NC(=O)c3ccc(Cl)cc3)cc2)CC1	3	/	-19	/	i	/	/
CC(C)(C)c1nnc(NS(=O)(=O)c2cc(Cl)ccc2Cl)s1	1	-1	-2	164	i	/	/
Cc1ccc2nsnc2c1NC(=O)c1ccc([N+](=O)[O-])o1	3	-3	34	299	+	i	0
O=C(O)Cc1sc(N/N=C\c2ccncc2)nc1-c1ccccc1	0	-2	-20	621	i	i	0
CCc1ccc2c(c1)cc(CN(C(=S)Nc1ccccc1C)C1CC1)c1nnnn12	1	-2	18	329	i	i	0
CN1CCN(S(=O)(=O)c2ccc(NC(=S)NC(=O)c3ccccc3)cc2)CC1	0	5	-15	49	+	i	0
COCCNC(=S)N/N=C/c1ccccc1C(=O)O	0	1	13	497	i	/	/
CCCN(CC(=O)Nc1ccccc1C)C(=O)/C=C/c1ccc(OC)c(OC)c1	2	/	-49	/	i	/	/
CNCCCOc1ccc(C)cc1OC	2	-1	-5	206	i	i	0
C=CCNC(=O)C1CCN(S(=O)(=O)CC)CC1	2	1	-7	445	i	/	/
O=c1[nH]nc(Cc2ccccc2)c2ccccc12	2	-1	3	192	i	/	/
CCn1c(Sc2ccc([N+](=O)[O-])cn2)nnc1-c1ccco1	1	-1	-2	668	i	i	0
C=C1CC2(OC1=O)c1ccccc1CCc1ccccc12	-9	/	4	/	?	/	/
CCCS(=O)(=O)NC(=O)C1(C)CCCN(C(=O)c2ccncc2)C1 (configuration not stated)	2	/	-3	/	i	/	/
CC(C)(C)Nc1c(C2CCNCC2)nc2c(OCc3ccccc3)cccn12	/	/	-7	/	i	/	/
O=C(NCCn1cc(SCc2ccc(F)cc2)c2ccccc21)c1c(F)cccc1F	-1	5	16	546	i	/	/
CCOc1ccc(-c2cc(C(=O)NCCCN3CCCC3)c3ccccc3n2)cc1	2	-2	-57	321	i	/	/
COC(=O)c1ccccc1S(=O)(=O)N1CCC(C(=O)OC(C)C(=O)N(C)Cc2ccccc2)CC1 (configuration not stated)	1	/	4	/	i	/	/
O=C(CCCCN1CCCCC1)c1ccccc1	1	-1	-18	324	i	/	/
CCN1/C(=C/c2cc[n+](CCCS(=O)(=O)[O-])c3ccccc23)Sc2ccccc21	2	-4	-29	893	+	i	14*
C[C@H](CO)N1C[C@H](C)[C@@H](CN(C)C(=O)Nc2ccccc2)Oc2ccc(NC(=O)CCC(F)(F)F)cc2C1=O	0	/	-15	432	i	/	/
CCN(C(=O)CN1CCCc2cc(C)ccc21)c1c(N)n(Cc2ccccc2)c(=O)[nH]c1=O	0	/	-9	/	i	i	1
Cc1cc(Br)ccc1OCC(=O)N1CCCCCC1	-1	0	-21	321	i	/	/
COc1ccc(-c2nn(C)c(=O)c3ccccc23)cc1NC(=O)Cn1nc(C)c2ccccc2c1=O	0	-3	27	83	+	i	0
C[C@@]12C(=O)N(c3cccc(Cl)c3)C(=O)N1[C@H](c1ccc(Cl)cc1)[C@@H]1C(=O)N(C3CCCCC3)C(=O)[C@@H]12	7	3	15	194	+	i	1
SMILES	FXN GAA850 act	NR2E3 ag-1	NR2E3 ag-2	T cell HTS	Myeloid diff 2	Myeloid diff CP1	GFP autofluor
O=C(NCCC1=CCCCC1)c1ccc(=O)oc1	2	-1	8	165	i	/	/
C/C(=N/NC(N)=S)c1ccc(Br)s1	0	3	-17	275	i	/	/
Cc1cccc(NC(=O)Oc2ccc(Cl)c3cccnc23)c1	3	/	-77	/	i	/	/
CCN1C(=O)C(O)(C2COC(C)(C)CC2=O)c2cc(Br)ccc21 (configuration not stated)	3	2	-1	539	i	i	12*
COc1cc(C2c3cc4c(cc3CC3COC(=O)N32)OCO4)cc(OC)c1OC (configuration not stated)	-2	/	9	/	/	/	/
COc1ccc(-c2ccc([C@H]3[C@@H]4C=CCC[C@@]4(C)C(=O)N3Cc3ccccc3)c(F)c2)cc1	-1	1	5	368	i	i	0
CC(=O)Nc1cc(-c2cccc(C(=O)NCCN(C)C)c2)cn2c(-c3ccc(S(C)(=O)=O)cc3)cnc12	0	/	-26	/	+	i	5.3*
COc1ccc(OC)c(C=NNC(=O)c2ccccc2NS(=O)(=O)c2cccs2)c1	-2	/	-19	187	+	i	2
C(=N\NC1=Nc2cccc3cccc1c23)/c1ccccn1	-1	/	-24	/	i	/	/
COc1ccc(-c2nnc(SCC(=O)Nc3cc(C)on3)n2C)cc1OC	1	2	9	246	+	i	0
Cc1ccc(N/C=C/C(=O)c2ccc(C)cc2)cc1	6	2	-89	461	i	/	/
O=C(N/N=C/c1ccc([N+](=O)[O-])s1)c1ccccc1	-7	1	-1	321	i	/	/
CC(=O)Nc1nonc1NC(C)=O	0	3	-20	315	i	/	/
O=C(COC(=O)c1ccccc1NC(=O)c1ccco1)NC1CC1	2	5	-7	468	i	/	/
O=C1CCC/C(=N/NC(=O)c2ccc(NS(=O)(=O)c3cccs3)cc2)C1	0	1	11	166	i	i	0
CC(=O)Nc1cc(-c2cccc(C(=O)NCCN(C)C)c2)cn2c(-c3ccccc3)cnc12	-2	/	33	/	i	/	/
COCCN1C[C@@H](CO)O[C@@H](n2cnc3c(NCCO)ncnc32)C1	-1	/	-5	/	i	/	/
Cn1c(O)c(N=NC(=S)Nc2ccccc2F)c2cc(S(=O)(=O)N3CCOCC3)ccc21	3	/	-12	/	i	/	/

From PubChem
